According to ChEMBL document CHEMBL5724801, “EUbOPEN Chemogenomics Library - Multiplex” (2024):
Several values for one entry are separate records, joined by “and”; a condition that tells them apart may be missing. Identical values can stand only once.

Tested on: HEK-293T
Assay: Multiplex assay against HEK293T
Assay type: toxicity, cell-based
Conditions: human
Procedure, shortened: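 Values for tubulin, mitochondrial-mass and membrane-permeability phenotypes are per cents of cells with healthy nuclei. These cells were identified by CellPathfinder machine-learning gating of live cells that had been stained at seeding with Hoechst33342, BioTracker Green Microtubule Cytoskeleton Dye, MitoTracker Red and Annexin V Alexa Fluor 680 and imaged on a CQ1 microscope at 37°C and 5% CO2 after compound addition. The gating first set Hoechst high-intensity objects apart from normal cells, then split normal cells into healthy, pyknosed or fragmented nuclei, and pyknosed cells into mitotic or apoptotic.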

[1] = 12 h, 1 µM, compound concentration 1 uM
[2] = 12 h, 10 µM, compound concentration 10 uM
[3] = 24 h, 1 µM, compound concentration 1 uM
[4] = 24 h, 10 µM, compound concentration 10 uM
[5] = 48 h, 1 µM, compound concentration 1 uM
[6] = 48 h, 10 µM, compound concentration 10 uM

CC(F)(F)CN1CCOc2c(nn(-c3ccccc3Cl)c2-c2ccc(Cl)cc2)C1=O
Population Apoptotic (%) [1]: 29% and 64%
Population Healthy Nuclei (%) [1]: 77% and 78%
Population Membrane Permeable-Phenotype (%) [1]: 0%
Population Mitochondria Different-Phenotype (%) [1]: 43% and 53%
Population Mitotic Cells (%) [1]: 70% and 35%
Population Normal (%) [1]: 93% and 91%
Population Pyknosed Nuclei (%) [1]: 12% and 16%
Total Cell Count [1]: 397 and 369
Population Apoptotic (%) [2]: 57% and 43%
Population Healthy Nuclei (%) [2]: 73% and 75%
Population Membrane Permeable-Phenotype (%) [2]: 0%
Population Mitochondria Different-Phenotype (%) [2]: 78% and 84%
Population Mitotic Cells (%) [2]: 42% and 56%
Population Normal (%) [2]: 89% and 94%
Population Pyknosed Nuclei (%) [2]: 22% and 18%
Total Cell Count [2]: 384 and 397
Population Apoptotic (%) [3]: 25% and 43%
Population Healthy Nuclei (%) [3]: 79% and 84%
Population Membrane Permeable-Phenotype (%) [3]: 0%
Population Mitochondria Different-Phenotype (%) [3]: 22% and 31%
Population Mitotic Cells (%) [3]: 74% and 56%
Population Normal (%) [3]: 97% and 93%
Population Pyknosed Nuclei (%) [3]: 11% and 8%
Total Cell Count [3]: 568 and 478
Population Apoptotic (%) [4]: 57% and 41%
Population Healthy Nuclei (%) [4]: 76% and 80%
Population Membrane Permeable-Phenotype (%) [4]: 0%
Population Mitochondria Different-Phenotype (%) [4]: 71% and 79%
Population Mitotic Cells (%) [4]: 42% and 58%
Population Normal (%) [4]: 92% and 94%
Population Pyknosed Nuclei (%) [4]: 15%
Population Tubulin-Different-Phenotype (%) [4]: 50%
Total Cell Count [4]: 450 and 477
Population Apoptotic (%) [5]: 22% and 25%
Population Healthy Nuclei (%) [5]: 77% and 79%
Population Membrane Permeable-Phenotype (%) [5]: 1%
Population Mitochondria Different-Phenotype (%) [5]: 14% and 23%
Population Mitotic Cells (%) [5]: 77% and 74%
Population Normal (%) [5]: 99% and 97%
Population Pyknosed Nuclei (%) [5]: 7%
Population Tubulin-Different-Phenotype (%) [5]: 8%
Total Cell Count [5]: 1015 and 734
Population Apoptotic (%) [6]: 55% and 35%
Population Healthy Nuclei (%) [6]: 74% and 78%
Population Membrane Permeable-Phenotype (%) [6]: 0%
Population Mitochondria Different-Phenotype (%) [6]: 62% and 68%
Population Mitotic Cells (%) [6]: 44% and 65%
Population Normal (%) [6]: 93%
Population Pyknosed Nuclei (%) [6]: 11%
Total Cell Count [6]: 540 and 558

Cc1ccc(C(C)(O)c2nc3ccccc3s2)c(C)c1 (stereo not given)
Population Apoptotic (%) [1]: 30% and 41%
Population Healthy Nuclei (%) [1]: 72% and 79%
Population Hoechst High Intensity Objects (%) [1]: 4% and 5%
Population Membrane Permeable-Phenotype (%) [1]: 1% and 0%
Population Mitochondria Different-Phenotype (%) [1]: 36% and 63%
Population Mitotic Cells (%) [1]: 70% and 58%
Population Normal (%) [1]: 95% and 94%
Population Pyknosed Nuclei (%) [1]: 8% and 16%
Population Tubulin-Different-Phenotype (%) [1]: 30% and 25%
Total Cell Count [1]: 483 and 308
Population Apoptotic (%) [2]: 56% and 36%
Population Fragmented Nuclei (%) [2]: 5% and 7%
Population Healthy Nuclei (%) [2]: 82% and 78%
Population Hoechst High Intensity Objects (%) [2]: 8% and 7%
Population Membrane Permeable-Phenotype (%) [2]: 0%
Population Mitochondria Different-Phenotype (%) [2]: 62% and 72%
Population Mitotic Cells (%) [2]: 43% and 63%
Population Normal (%) [2]: 91% and 92%
Population Pyknosed Nuclei (%) [2]: 12% and 13%
Population Tubulin-Different-Phenotype (%) [2]: 44% and 25%
Total Cell Count [2]: 412 and 318
Population Apoptotic (%) [3]: 26% and 32%
Population Fragmented Nuclei (%) [3]: 18% and 6%
Population Healthy Nuclei (%) [3]: 73% and 85%
Population Hoechst High Intensity Objects (%) [3]: 3%
Population Membrane Permeable-Phenotype (%) [3]: 1% and 0%
Population Mitochondria Different-Phenotype (%) [3]: 15% and 36%
Population Mitotic Cells (%) [3]: 73% and 67%
Population Normal (%) [3]: 96%
Population Pyknosed Nuclei (%) [3]: 8% and 7%
Population Tubulin-Different-Phenotype (%) [3]: 11% and 16%
Total Cell Count [3]: 645 and 447
Population Apoptotic (%) [4]: 28% and 36%
Population Fragmented Nuclei (%) [4]: 6% and 10%
Population Healthy Nuclei (%) [4]: 82% and 78%
Population Hoechst High Intensity Objects (%) [4]: 8% and 6%
Population Membrane Permeable-Phenotype (%) [4]: 0%
Population Mitochondria Different-Phenotype (%) [4]: 42% and 63%
Population Mitotic Cells (%) [4]: 71% and 63%
Population Normal (%) [4]: 91% and 93%
Population Pyknosed Nuclei (%) [4]: 11% and 10%
Population Tubulin-Different-Phenotype (%) [4]: 34% and 23%
Total Cell Count [4]: 487 and 379
Population Apoptotic (%) [5]: 17% and 34%
Population Fragmented Nuclei (%) [5]: 20% and 13%
Population Healthy Nuclei (%) [5]: 73% and 78%
Population Hoechst High Intensity Objects (%) [5]: 2% and 3%
Population Membrane Permeable-Phenotype (%) [5]: 1%
Population Mitochondria Different-Phenotype (%) [5]: 15% and 22%
Population Mitotic Cells (%) [5]: 82% and 65%
Population Normal (%) [5]: 97% and 96%
Population Pyknosed Nuclei (%) [5]: 5% and 8%
Population Tubulin-Different-Phenotype (%) [5]: 12% and 11%
Total Cell Count [5]: 964 and 621
Population Apoptotic (%) [6]: 33% and 50%
Population Fragmented Nuclei (%) [6]: 14% and 13%
Population Healthy Nuclei (%) [6]: 76% and 80%
Population Hoechst High Intensity Objects (%) [6]: 2% and 3%
Population Membrane Permeable-Phenotype (%) [6]: 0% and 1%
Population Mitochondria Different-Phenotype (%) [6]: 28% and 33%
Population Mitotic Cells (%) [6]: 66% and 50%
Population Normal (%) [6]: 97% and 96%
Population Pyknosed Nuclei (%) [6]: 9% and 5%
Population Tubulin-Different-Phenotype (%) [6]: 18% and 13%
Total Cell Count [6]: 713 and 508
